Converted amounts (≈) assume the structure as drawn.
How the values were obtained:
Format in all cases: functional
[1] = system: Bacteroides thetaiotaomicron; assay: Antimicrobial activity against Bacteroides thetaiotaomicron after 48 hrs by agar dilution method
Summary of the method: (§1)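 MICs on clinical anaerobe isolates by the CLSI agar dilution method. Inoculum of 10^5 CFU applied with a Steers replicator. Plates incubated 48 h at 37°C in an anaerobic chamber.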

Bacteroides ovatus [2] = assay: Antimicrobial activity against Bacteroides ovatus after 48 hrs by agar dilution method; summary of the method: as §1
Bacteroides fragilis = assay: Antimicrobial activity against Bacteroides fragilis assessed as percent resistant isolates after 48 hrs by agar dilution method
Summary of the method: (§2)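 CLSI agar dilution on recent Korean clinical anaerobe isolates. Inoculum 10^5 CFU per spot by replicator. Plates incubated in an anaerobic chamber at 37°C for 48 h. For piperacillin plus tazobactam, tazobactam was held constant at 4 μg/ml. Resistance and susceptibility rates derived from MICs.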

[3] = system: Bacteroides thetaiotaomicron; assay: Antimicrobial activity against Bacteroides thetaiotaomicron assessed as percent susceptible isolates after 48 hrs by agar dilution method
[4] = system: Bacteroides thetaiotaomicron; assay: Antimicrobial activity against Bacteroides thetaiotaomicron assessed as percent resistant isolates after 48 hrs by agar dilution method; summary of the method: as §2
Bacteroides ovatus [5] = assay: Antimicrobial activity against Bacteroides ovatus assessed as percent susceptible isolates after 48 hrs by agar dilution method
Prevotella buccae = assay: Antimicrobial activity against Prevotella buccae after 48 hrs by agar dilution method; conditions: Segatella buccae
Summary of the method: (§3)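 CLSI agar dilution (M11-A7); inoculum 10^5 CFU applied by replicator; plates incubated anaerobically 48 h at 37°C. For piperacillin-tazobactam, tazobactam held constant at 4 μg/ml.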

Hoylesella oralis = assay: Antimicrobial activity against Prevotella oralis after 48 hrs by agar dilution method; summary of the method: as §3
Prevotella intermedia = assay: Antimicrobial activity against Prevotella intermedia assessed as percent susceptible isolates after 48 hrs by agar dilution method; summary of the method: as §3
Prevotella bivia [6] = assay: Antimicrobial activity against Prevotella bivia assessed as percent susceptible isolates after 48 hrs by agar dilution method; summary of the method: as §3
Prevotella bivia [7] = assay: Antimicrobial activity against Prevotella bivia assessed as percent resistant isolates after 48 hrs by agar dilution method; summary of the method: as §2
[8] = system: Porphyromonas asaccharolytica; assay: Antimicrobial activity against Porphyromonas asaccharolytica after 48 hrs by agar dilution method; summary of the method: as §3
Fusobacterium varium = assay: Antimicrobial activity against Fusobacterium varium after 48 hrs by agar dilution method; summary of the method: as §3
Fusobacterium mortiferum = assay: Antimicrobial activity against Fusobacterium mortiferum after 48 hrs by agar dilution method; summary of the method: as §3
Parvimonas micra = assay: Antimicrobial activity against Peptostreptococcus micros assessed as percent susceptible isolates after 48 hrs by agar dilution method; summary of the method: as §2
[9] = system: Peptoniphilus asaccharolyticus; assay: Antimicrobial activity against Peptoniphilus asaccharolyticus after 48 hrs by agar dilution method; summary of the method: as §3
[10] = system: Peptoniphilus asaccharolyticus; assay: Antimicrobial activity against Peptoniphilus asaccharolyticus assessed as percent resistant isolates after 48 hrs by agar dilution method; summary of the method: as §2
Clostridium perfringens [11] = assay: Antimicrobial activity against Clostridium perfringens after 48 hrs by agar dilution method
Clostridium perfringens [12] = assay: Antimicrobial activity against Clostridium perfringens assessed as percent susceptible isolates after 48 hrs by agar dilution method
Clostridioides difficile = assay: Antimicrobial activity against Clostridium difficile after 48 hrs by agar dilution method
Schaalia odontolytica = assay: Antimicrobial activity against Actinomyces odontolyticus assessed as percent susceptible isolates after 48 hrs by agar dilution method
Actinomyces israelii = assay: Antimicrobial activity against Actinomyces israelii assessed as percent susceptible isolates after 48 hrs by agar dilution method
Schaalia meyeri [13] = assay: Antimicrobial activity against Actinomyces meyeri assessed as percent susceptible isolates after 48 hrs by agar dilution method
Schaalia meyeri [14] = assay: Antimicrobial activity against Actinomyces meyeri assessed as percent resistant isolates after 48 hrs by agar dilution method; summary of the method: as §2
Actinomyces naeslundii = assay: Antimicrobial activity against Actinomyces naeslundii assessed as percent susceptible isolates after 48 hrs by agar dilution method
Eggerthella lenta [15] = assay: Antimicrobial activity against Eubacterium lentum after 48 hrs by agar dilution method; summary of the method: as §3
Eggerthella lenta [16] = assay: Antimicrobial activity against Eubacterium lentum assessed as percent susceptible isolates after 48 hrs by agar dilution method; summary of the method: as §3
Eggerthella lenta [17] = assay: Antimicrobial activity against Eubacterium lentum assessed as percent resistant isolates after 48 hrs by agar dilution method; summary of the method: as §2
Eubacterium sp. = assay: Antimicrobial activity against Eubacterium sp. after 48 hrs by agar dilution method; summary of the method: as §3

O=C(N[C@H](CO)[C@H](O)c1ccc([N+](=O)[O-])cc1)C(Cl)Cl [CHLORAMPHENICOL]
MIC [1]: 4 µg/mL (≈ 12.4 µM) | MIC50 [1]: 4 µg/mL (≈ 12.4 µM) | MIC90 [1]: 8 µg/mL (≈ 24.8 µM) | MIC (Bacteroides ovatus [2]): 4 µg/mL (≈ 12.4 µM) | MIC50 (Bacteroides ovatus [2]): 4 µg/mL (≈ 12.4 µM) | MIC90 (Bacteroides ovatus [2]): 8 µg/mL (≈ 24.8 µM) | Activity (Bacteroides fragilis): 0% | Activity [3]: 98% | Activity [4]: 0% | Activity (Bacteroides ovatus [5]): 98% | MIC50 (Prevotella buccae): 4 µg/mL (≈ 12.4 µM) | MIC90 (Prevotella buccae): 8 µg/mL (≈ 24.8 µM) | MIC50 (Hoylesella oralis): 4 µg/mL (≈ 12.4 µM) | MIC90 (Hoylesella oralis): 8 µg/mL (≈ 24.8 µM) | Activity (Prevotella intermedia): 100% | Activity (Prevotella bivia [6]): 100% | Activity (Prevotella bivia [7]): 0% | MIC [8]: 0.13 µg/mL (≈ 0.402 µM) | MIC (Fusobacterium varium): 0.13 µg/mL (≈ 0.402 µM) | MIC (Fusobacterium mortiferum): 0.13 µg/mL (≈ 0.402 µM) | Activity (Parvimonas micra): 0% | MIC50 [9]: 2 µg/mL (≈ 6.19 µM) | MIC90 [9]: 4 µg/mL (≈ 12.4 µM) | Activity [10]: 0% | MIC50 (Clostridium perfringens [11]): 4 µg/mL (≈ 12.4 µM) | MIC90 (Clostridium perfringens [11]): 4 µg/mL (≈ 12.4 µM) | Activity (Clostridium perfringens [12]): 100% | MIC50 (Clostridioides difficile): 4 µg/mL (≈ 12.4 µM) | MIC90 (Clostridioides difficile): 16 µg/mL (≈ 49.5 µM) | Activity (Schaalia odontolytica): 92% | Activity (Actinomyces israelii): 92% | Activity (Schaalia meyeri [13]): 92% | Activity (Schaalia meyeri [14]): 0% | Activity (Actinomyces naeslundii): 92% | MIC (Eggerthella lenta [15]): 1 µg/mL (≈ 3.09 µM) | MIC50 (Eggerthella lenta [15]): 1 µg/mL (≈ 3.09 µM) | MIC90 (Eggerthella lenta [15]): 2 µg/mL (≈ 6.19 µM) | Activity (Eggerthella lenta [16]): 92% | Activity (Eggerthella lenta [17]): 0% | MIC (Eubacterium sp.): 1 µg/mL (≈ 3.09 µM) | MIC50 (Eubacterium sp.): 1 µg/mL (≈ 3.09 µM) | MIC90 (Eubacterium sp.): 2 µg/mL (≈ 6.19 µM)

C[C@@H](O)[C@H]1C(=O)N2C(C(=O)O)=C(SCCNC=N)C[C@H]12 [IMIPENEM ANHYDROUS]
MIC50 [1]: 0.5 µg/mL (≈ 1.67 µM) | MIC90 [1]: 4 µg/mL (≈ 13.4 µM) | MIC50 (Bacteroides ovatus [2]): 0.5 µg/mL (≈ 1.67 µM) | MIC90 (Bacteroides ovatus [2]): 4 µg/mL (≈ 13.4 µM) | Activity (Bacteroides fragilis): 2% | Activity [3]: 95% | Activity [4]: 4% | Activity (Bacteroides ovatus [5]): 95% | MIC50 (Prevotella buccae): 0.06 µg/mL (≈ 0.2 µM) | MIC90 (Prevotella buccae): 0.5 µg/mL (≈ 1.67 µM) | MIC50 (Hoylesella oralis): 0.06 µg/mL (≈ 0.2 µM) | MIC90 (Hoylesella oralis): 0.5 µg/mL (≈ 1.67 µM) | Activity (Prevotella intermedia): 100% | Activity (Prevotella bivia [6]): 100% | Activity (Prevotella bivia [7]): 0% | MIC [8]: 0.02 µg/mL (≈ 0.0668 µM) | MIC (Fusobacterium varium): 0.02 µg/mL (≈ 0.0668 µM) | MIC (Fusobacterium mortiferum): 0.02 µg/mL (≈ 0.0668 µM) | Activity (Parvimonas micra): 0% | MIC50 [9]: ≤ 0.008 µg/mL | MIC90 [9]: 0.03 µg/mL (≈ 0.1 µM) | Activity [10]: 0% | MIC50 (Clostridium perfringens [11]): 0.125 µg/mL (≈ 0.418 µM) | MIC90 (Clostridium perfringens [11]): 0.125 µg/mL (≈ 0.418 µM) | Activity (Clostridium perfringens [12]): 100% | MIC50 (Clostridioides difficile): 4 µg/mL (≈ 13.4 µM) | MIC90 (Clostridioides difficile): 8 µg/mL (≈ 26.7 µM) | Activity (Schaalia odontolytica): 100% | Activity (Actinomyces israelii): 100% | Activity (Schaalia meyeri [13]): 100% | Activity (Schaalia meyeri [14]): 0% | Activity (Actinomyces naeslundii): 100% | MIC50 (Eggerthella lenta [15]): 0.06 µg/mL (≈ 0.2 µM) | MIC90 (Eggerthella lenta [15]): 0.5 µg/mL (≈ 1.67 µM) | Activity (Eggerthella lenta [16]): 100% | Activity (Eggerthella lenta [17]): 0% | MIC50 (Eubacterium sp.): 0.06 µg/mL (≈ 0.2 µM) | MIC90 (Eubacterium sp.): 0.5 µg/mL (≈ 1.67 µM)

C[C@@H](O)[C@H]1C(=O)N2C(C(=O)O)=C(S[C@@H]3CN[C@H](C(=O)N(C)C)C3)[C@H](C)[C@H]12 [MEROPENEM]
MIC50 [1]: 0.25 µg/mL (≈ 0.652 µM) | MIC90 [1]: 2 µg/mL (≈ 5.22 µM) | MIC50 (Bacteroides ovatus [2]): 0.25 µg/mL (≈ 0.652 µM) | MIC90 (Bacteroides ovatus [2]): 2 µg/mL (≈ 5.22 µM) | Activity (Bacteroides fragilis): 3% | Activity [3]: 98% | Activity [4]: 0% | Activity (Bacteroides ovatus [5]): 98% | MIC50 (Prevotella buccae): 0.125 µg/mL (≈ 0.326 µM) | MIC90 (Prevotella buccae): 0.5 µg/mL (≈ 1.3 µM) | MIC50 (Hoylesella oralis): 0.125 µg/mL (≈ 0.326 µM) | MIC90 (Hoylesella oralis): 0.5 µg/mL (≈ 1.3 µM) | Activity (Prevotella intermedia): 100% | Activity (Prevotella bivia [6]): 100% | Activity (Prevotella bivia [7]): 0% | MIC [8]: 0.008 µg/mL (≈ 0.0209 µM) | MIC (Fusobacterium varium): 0.008 µg/mL (≈ 0.0209 µM) | MIC (Fusobacterium mortiferum): 0.008 µg/mL (≈ 0.0209 µM) | Activity (Parvimonas micra): 0% | MIC50 [9]: ≤ 0.008 µg/mL | MIC90 [9]: 0.03 µg/mL (≈ 0.0782 µM) | Activity [10]: 0% | MIC50 (Clostridium perfringens [11]): 0.015 µg/mL (≈ 0.0391 µM) | MIC90 (Clostridium perfringens [11]): 0.015 µg/mL (≈ 0.0391 µM) | Activity (Clostridium perfringens [12]): 100% | MIC50 (Clostridioides difficile): 2 µg/mL (≈ 5.22 µM) | MIC90 (Clostridioides difficile): 2 µg/mL (≈ 5.22 µM) | Activity (Schaalia odontolytica): 92% | Activity (Actinomyces israelii): 92% | Activity (Schaalia meyeri [13]): 92% | Activity (Schaalia meyeri [14]): 8% | Activity (Actinomyces naeslundii): 92% | MIC50 (Eggerthella lenta [15]): 0.125 µg/mL (≈ 0.326 µM) | MIC90 (Eggerthella lenta [15]): 2 µg/mL (≈ 5.22 µM) | Activity (Eggerthella lenta [16]): 92% | Activity (Eggerthella lenta [17]): 8% | MIC50 (Eubacterium sp.): 0.125 µg/mL (≈ 0.326 µM) | MIC90 (Eubacterium sp.): 2 µg/mL (≈ 5.22 µM)

— ChEMBL document CHEMBL1671716, “Antimicrobial susceptibility patterns for recent clinical isolates of anaerobic bacteria in South Korea” (2010)
